From ChEMBL document CHEMBL2150901, “Synthesis and biological activity of tricyclic cycloalkylimidazo-, pyrimido- and diazepinopurinediones” (Eur J Med Chem, 2011)
Calls of active or inactive are those of the source. The rule behind the calls is not given here.

Key:
Adenosine receptor A1 [1] = biological target: T1, Adenosine receptor A1 (Rattus norvegicus, UniProt P25099); assay: Displacement of [3H]CCPA from adenosine A1 receptor in rat brain cortical membrane; type: cell membranes
T1 sequence (P25099 whole entry): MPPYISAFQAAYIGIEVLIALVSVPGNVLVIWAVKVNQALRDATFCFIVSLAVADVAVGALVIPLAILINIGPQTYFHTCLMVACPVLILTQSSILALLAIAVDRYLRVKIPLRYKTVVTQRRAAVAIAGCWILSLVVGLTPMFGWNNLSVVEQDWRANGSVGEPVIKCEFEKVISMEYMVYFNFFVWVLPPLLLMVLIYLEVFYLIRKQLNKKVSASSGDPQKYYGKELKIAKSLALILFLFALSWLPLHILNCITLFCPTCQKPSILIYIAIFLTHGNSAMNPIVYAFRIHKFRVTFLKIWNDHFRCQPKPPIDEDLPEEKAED

Mus musculus [2] = assay: Anticonvulsant activity in F1 albino mouse assessed as protection against subcutaneous pentylenetetrazole-induced seizures at 300 mg/kg, ip after 0.25 hrs; type: functional, organism-based; parameters: dose 300 mg/kg
Method in brief: (§1)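 Male albino F-1 mice (18–25 g), groups of 1–5 (rotorod 2–8). Compound given ip as a suspension in 0.5% methylcellulose at 30, 100 and 300 mg/kg. Seizures by maximal electroshock or subcutaneous pentylenetetrazole; neurotoxicity by rotorod. Read at 0.5 and 4 h, with some at 0.25, 1 and 2 h. Value is the minimum active dose, with protected (or toxic)/tested animals.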

Mus musculus [3] = assay: Anticonvulsant activity in F1 albino mouse assessed as protection against subcutaneous pentylenetetrazole-induced seizures at 300 mg/kg, ip after 4 hrs; type: functional, organism-based; parameters: dose 300 mg/kg; method in brief: as §1
Mus musculus [4] = assay: Neurotoxicity in F1 albino mouse assessed as minimal motor impairment at 300 mg/kg, ip after 1 hr by rotorod test; type: toxicity, organism-based; parameters: dose 300 mg/kg, route intraperitoneal; conditions: in vivo; method in brief: as §1
[5] = biological target: T2, Adenosine receptor A1 (Rattus norvegicus) (UniProt P25099); assay: Displacement of [3H]CCPA from adenosine A1 receptor in rat brain cortical membrane at 25 uM; type: cell membranes
T2 sequence (whole entry): T1 sequence (P25099 whole entry)

Adenosine receptor A2a [6] = biological target: Adenosine receptor A2a (Rattus norvegicus, UniProt P30543); assay: Displacement of [3H]MSX-2 from adenosine A2A receptor in rat brain striatal membrane; type: cell membranes
Mus musculus [7] = assay: Anticonvulsant activity in F1 albino mouse assessed as protection against maximal electroshock-induced seizures at 300 mg/kg, ip after 1 hr; type: functional, organism-based; parameters: dose 300 mg/kg; method in brief: as §1
Mus musculus [8] = assay: Anticonvulsant activity in F1 albino mouse assessed as protection against maximal electroshock-induced seizures at 300 mg/kg, ip after 0.5 hrs; type: functional, organism-based; parameters: dose 300 mg/kg; method in brief: as §1
Mus musculus [9] = assay: Neurotoxicity in F1 albino mouse assessed as minimal motor impairment at 300 mg/kg, ip after 0.25 hrs by rotorod test; type: toxicity, organism-based; parameters: dose 300 mg/kg, route intraperitoneal; conditions: in vivo; method in brief: as §1
Mus musculus [10] = assay: Anticonvulsant activity in F1 albino mouse assessed as protection against subcutaneous pentylenetetrazole-induced seizures at 300 mg/kg, ip after 1 hr; type: functional, organism-based; parameters: dose 300 mg/kg; method in brief: as §1
Mus musculus [11] = assay: Anticonvulsant activity in F1 albino mouse assessed as protection against subcutaneous pentylenetetrazole-induced seizures at 300 mg/kg, ip after 0.5 hrs; type: functional, organism-based; parameters: dose 300 mg/kg; method in brief: as §1
Mus musculus [12] = assay: Anticonvulsant activity in F1 albino mouse assessed as protection against maximal electroshock-induced seizures at 300 mg/kg, ip after 4 hrs; type: functional, organism-based; parameters: dose 300 mg/kg; method in brief: as §1
Mus musculus [13] = assay: Neurotoxicity in F1 albino mouse assessed as minimal motor impairment at 100 mg/kg, ip after 0.5 hrs by rotorod test; type: toxicity, organism-based; parameters: dose 100 mg/kg, route intraperitoneal; conditions: in vivo; method in brief: as §1
Mus musculus [14] = assay: Anticonvulsant activity in F1 albino mouse assessed as protection against maximal electroshock-induced seizures at 300 mg/kg, ip after 0.25 hrs; type: functional, organism-based; parameters: dose 300 mg/kg; method in brief: as §1
Rattus norvegicus = organism: Rattus norvegicus; assay: Selectivity ratio of Ki for adenosine A1 receptor in rat brain cortical membrane to Ki for adenosine A2A receptor in rat brain striatal membrane; type: cell membranes
Method in brief: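 Ki ratios from radioligand competition binding. Rat A1 used brain cortical membranes and rat A2A used brain striatal membranes. Human A1 and A2A used membranes of CHO cells expressing the receptors. A1 radioligand [³H]CCPA; A2A radioligand [³H]MSX-2. Potent compounds were tested at 6–7 concentrations spanning 3 orders of magnitude.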

Mus musculus [15] = assay: Neurotoxicity in F1 albino mouse assessed as minimal motor impairment at 300 mg/kg, ip after 4 hrs by rotorod test; type: toxicity, organism-based; parameters: dose 300 mg/kg, route intraperitoneal; conditions: in vivo; method in brief: as §1
[16] = biological target: T3, Adenosine receptor A2b (Homo sapiens) (UniProt P29275); assay: Displacement of [3H]PSB-603 from human recombinant adenosine A2B receptor expressed in CHO cells at 10 uM; type: cell-based
T3 sequence (whole entry): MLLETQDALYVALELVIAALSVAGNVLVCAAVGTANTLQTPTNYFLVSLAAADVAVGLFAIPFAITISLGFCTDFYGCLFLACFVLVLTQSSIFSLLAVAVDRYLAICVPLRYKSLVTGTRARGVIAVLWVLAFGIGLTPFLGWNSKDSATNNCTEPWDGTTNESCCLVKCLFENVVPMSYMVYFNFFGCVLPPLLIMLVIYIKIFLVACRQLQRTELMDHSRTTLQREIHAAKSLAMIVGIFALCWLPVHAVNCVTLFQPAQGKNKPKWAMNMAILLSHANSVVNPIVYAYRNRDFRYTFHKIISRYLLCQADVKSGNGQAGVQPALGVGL
Method in brief: (§2)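 CHO cell membranes expressing the human receptor. Radioligands: A1 [3H]CCPA; A2B [3H]ZM241385 or [3H]PSB-603; A3 [3H]PSB-11. […] Potent compounds run at 6–7 concentrations spanning 3 orders of magnitude; Ki ± SEM.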

[17] = biological target: T4, Adenosine receptor A3 (Homo sapiens) (UniProt P0DMS8); assay: Displacement of [3H]PSB-11 from human recombinant adenosine A3 receptor expressed in CHO cells at 10 uM; type: cell-based; method in brief: as §2
T4 sequence (whole entry): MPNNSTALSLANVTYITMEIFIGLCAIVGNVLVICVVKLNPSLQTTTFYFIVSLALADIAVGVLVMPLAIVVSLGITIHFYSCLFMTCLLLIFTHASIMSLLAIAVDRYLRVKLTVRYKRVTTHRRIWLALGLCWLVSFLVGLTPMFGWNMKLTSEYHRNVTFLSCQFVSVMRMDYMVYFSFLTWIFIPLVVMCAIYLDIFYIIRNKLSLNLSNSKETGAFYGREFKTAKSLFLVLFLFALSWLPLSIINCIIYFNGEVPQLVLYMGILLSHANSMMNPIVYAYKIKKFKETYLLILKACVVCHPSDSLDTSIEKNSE

[18] = biological target: T5, Adenosine receptor A1 (Homo sapiens) (UniProt P30542); assay: Displacement of [3H]CCPA from human recombinant adenosine A1 receptor expressed in CHO cells at 10 uM; type: cell-based; method in brief: as §2
T5 sequence (whole entry): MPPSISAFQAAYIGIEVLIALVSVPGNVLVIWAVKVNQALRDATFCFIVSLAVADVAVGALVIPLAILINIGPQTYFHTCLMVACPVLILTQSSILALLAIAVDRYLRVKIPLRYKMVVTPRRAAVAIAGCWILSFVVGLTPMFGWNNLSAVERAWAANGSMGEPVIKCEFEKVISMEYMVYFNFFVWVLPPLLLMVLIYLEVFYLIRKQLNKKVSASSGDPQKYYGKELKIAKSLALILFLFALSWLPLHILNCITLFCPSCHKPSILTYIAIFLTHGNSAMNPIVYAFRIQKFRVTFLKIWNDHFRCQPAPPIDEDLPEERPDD

Mus musculus [19] = assay: Neurotoxicity in F1 albino mouse assessed as minimal motor impairment at 300 mg/kg, ip after 0.5 hrs by rotorod test; type: toxicity, organism-based; parameters: dose 300 mg/kg, route intraperitoneal; conditions: in vivo; method in brief: as §1
Adenosine receptor A2a [20] = biological target: Adenosine receptor A2a (Homo sapiens, UniProt P29274); assay: Displacement of [3H]MSX-2 from human recombinant adenosine A2A receptor expressed in CHO cells; type: cell-based
Adenosine receptor A2b = biological target: T6, Adenosine receptor A2b (Homo sapiens, UniProt P29275); assay: Displacement of [3H]PSB-603 from human recombinant adenosine A2B receptor expressed in CHO cells; type: cell-based; method in brief: as §2
T6 sequence (P29275 whole entry): T3 sequence (whole entry)

Adenosine receptor A1 [21] = biological target: T7, Adenosine receptor A1 (Homo sapiens, UniProt P30542); assay: Displacement of [3H]CCPA from human recombinant adenosine A1 receptor expressed in CHO cells; type: cell-based
T7 sequence (P30542 whole entry): T5 sequence (whole entry)

Adenosine receptor A3 = biological target: T8, Adenosine receptor A3 (Homo sapiens, UniProt P0DMS8); assay: Displacement of [3H]PSB-11 from human recombinant adenosine A3 receptor expressed in CHO cells; type: cell-based
T8 sequence (P0DMS8 whole entry): T4 sequence (whole entry)

Chain of Adenosine receptor A2a (Rattus norvegicus, UniProt P30543) (P30543 whole entry): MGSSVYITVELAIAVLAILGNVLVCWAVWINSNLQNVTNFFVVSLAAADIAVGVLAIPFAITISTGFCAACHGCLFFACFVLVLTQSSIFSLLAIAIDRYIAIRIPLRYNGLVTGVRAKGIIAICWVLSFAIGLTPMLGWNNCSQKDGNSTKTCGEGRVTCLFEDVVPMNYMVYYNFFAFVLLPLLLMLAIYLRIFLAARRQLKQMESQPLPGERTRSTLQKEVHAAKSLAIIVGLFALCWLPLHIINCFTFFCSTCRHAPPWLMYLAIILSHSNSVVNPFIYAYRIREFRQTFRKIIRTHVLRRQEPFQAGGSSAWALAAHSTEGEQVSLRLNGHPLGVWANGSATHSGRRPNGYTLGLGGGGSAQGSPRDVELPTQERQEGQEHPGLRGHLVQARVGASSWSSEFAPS
Chain of Adenosine receptor A2a (Homo sapiens, UniProt P29274) (P29274 whole entry): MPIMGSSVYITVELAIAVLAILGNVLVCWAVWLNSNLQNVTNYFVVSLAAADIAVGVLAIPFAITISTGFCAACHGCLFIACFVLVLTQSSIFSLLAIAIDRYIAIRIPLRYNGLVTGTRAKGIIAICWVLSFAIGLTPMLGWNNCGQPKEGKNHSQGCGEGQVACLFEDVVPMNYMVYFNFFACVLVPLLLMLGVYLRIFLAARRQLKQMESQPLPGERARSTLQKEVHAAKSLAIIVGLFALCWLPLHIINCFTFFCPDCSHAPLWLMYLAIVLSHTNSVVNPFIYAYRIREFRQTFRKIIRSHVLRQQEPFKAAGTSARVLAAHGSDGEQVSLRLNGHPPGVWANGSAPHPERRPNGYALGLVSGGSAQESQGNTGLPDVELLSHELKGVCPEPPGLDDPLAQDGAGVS

| Structure (SMILES) | Ki (Adenosine receptor A1 [1]) [µM] | Activity (Mus musculus [2]) | Activity (Mus musculus [3]) | Activity (Mus musculus [4]) | inhibition [5] [%] | Ki (Adenosine receptor A2a [6]) [µM] | Activity (Mus musculus [7]) | Activity (Mus musculus [8]) | Activity (Mus musculus [9]) | Activity (Mus musculus [10]) | Activity (Mus musculus [11]) | Activity (Mus musculus [12]) | Activity (Mus musculus [14]) | Ratio Ki (Rattus norvegicus) | Activity (Mus musculus [15]) | inhibition [16] [%] | inhibition [17] [%] | Activity (Mus musculus [19]) | Ki (Adenosine receptor A2a [20]) [µM] | Ki (Adenosine receptor A2b) [µM] | other results |
| --- | --- | --- | --- | --- | --- | --- | --- | --- | --- | --- | --- | --- | --- | --- | --- | --- | --- | --- | --- | --- | --- |
| Cn1c(=O)c2c(nc3n2CCCCN3C2CCC(O)CC2)n(C)c1=O (mixture of isomers) | ≥ 25 | inactive | inactive | Non-toxic | 44 | 3.81 | inactive | inactive | Non-toxic | inactive | Active | inactive | inactive | 7 | Non-toxic |  |  |  |  |  | Activity (Mus musculus [13]): Non-toxic |
| Cn1c(=O)c2c(nc3n2CCCN3C2CCCCCC2)n(C)c1=O | > 10 | inactive | inactive | Non-toxic | 4 | 2.67 | inactive | inactive | Non-toxic | inactive | inactive | inactive | inactive | 4 | Non-toxic | 0 | 6 | Non-toxic | 1.16 | > 10 | inhibition [18]: 41%; Ki (Adenosine receptor A1 [21]): > 10 µM; Ki (Adenosine receptor A3): > 10 µM |
| Cn1c(=O)c2c(nc3n2CCCN3C2CCC2)n(C)c1=O | ≥ 10 | inactive | inactive | Non-toxic | 39 | 1.93 | inactive | inactive | Non-toxic | inactive | inactive | inactive | inactive | > 5 | Non-toxic | 21 | 5 | Non-toxic | 0.847 | > 10 | Ki (Adenosine receptor A1 [21]): 10.3 µM; Ki (Adenosine receptor A3): > 10 µM |
